This note sets out measurements from ChEMBL document CHEMBL4765376, “Discovery of an Orally Available Diazabicyclooctane Inhibitor (ETX0282) of Class A, C, and D Serine β-Lactamases” (J Med Chem, 2020).

Data set [1] has as its system Escherichia coli. Briefly: Inhibition of beta-lactamase activity in Escherichia coli ARC3627 assessed as MIC for cefpodoxime antibacterial activity at 4 ug/ml by CLSI based broth dilution method (Rvb >64 ug/ml). The settings on record: dose 4.0 µg/ml.
Data set [2] is described as follows: Inhibition of beta lactamase TEM-1 in Escherichia coli assessed as decrease in enzyme activity using nitrocefin as chromogenic substrate incubated for 10 mins by […] plate reader analysis.
A short description of data set [3]: Inhibition of beta lactamase OXA-48 in Klebsiella pneumoniae assessed as decrease in enzyme activity using nitrocefin as chromogenic substrate incubated for 10 mins by […] plate reader analysis.
Data set [4] can be described thus: Inhibition of beta lactamase OXA-48 in Klebsiella pneumoniae assessed as decrease in enzyme activity using nitrocefin as chromogenic substrate incubated for 60 mins by absorbance plate reader analysis.
The subject of data set [5] is Klebsiella pneumoniae. Briefly: Inhibition of beta-lactamase activity in Klebsiella pneumoniae ARC561 assessed as MIC for cefpodoxime antibacterial activity at 4 ug/ml by CLSI based broth dilution method (reference value: 32 ug/ml). The settings on record: dose 4.0 µg/ml. In general terms: Dilution methods test growth across graded concentrations, often in twofold steps.

Data set [6] in a line: Inhibition of beta lactamase AmpC in Pseudomonas aeruginosa assessed as decrease in enzyme activity using nitrocefin as chromogenic substrate incubated for 60 mins by […] plate reader analysis.
A short description of data set [7]: Inhibition of beta lactamase TEM-1 in Escherichia coli assessed as decrease in enzyme activity using nitrocefin as chromogenic substrate incubated for 60 mins by […] plate reader analysis.
Data set [8] in a line: Inhibition of beta lactamase AmpC in Pseudomonas aeruginosa assessed as decrease in enzyme activity using nitrocefin as chromogenic substrate incubated for 10 mins by […] plate reader analysis.
Data set [9] deals with Escherichia coli. Briefly: Antibacterial activity against Escherichia coli ARC3627 assessed as reduction in bacterial growth by CLSI based broth dilution method. The data set is classed as functional. A digest of the protocol: (§1)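 Broth microdilution in CAMHB following CLSI.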
The subject of data set [10] is Klebsiella pneumoniae. Kind of data set: Antibacterial activity against Klebsiella pneumoniae ARC561 assessed as reduction in bacterial growth by CLSI based broth dilution method. The data set is classed as functional. In short, it runs like this:
as §1

The nature of data set [11]: Oral bioavailability in Sprague-Dawley rat at 10 mg/kg by LC/MS/MS analysis. The data set is classed as ADME, organism-based. The settings on record: in vivo. A digest of the protocol: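 Jugular vein-cannulated male Sprague Dawley rats (180–200 g, n = 3/route). Intravenous arm: active acid at 10 mg/kg in 0.9% saline, plasma sampled 0.08–8 h. Oral arm: prodrug at a dose equivalent to 10 mg/kg acid in 25:75 PEG 400/WFI, plasma sampled 0.25–24 h. Levels by LC/MS/MS; F = (AUCpo/AUCiv) × 100.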

In brackets after ≈: the same amount, converted by molar mass. Activity calls are given as the source filed them. No cut-off for these calls is given here.

The term IC50 denotes the midpoint of a concentration-inhibition curve. Regarding `CC1=C[C@@H](C(N)=O)N2C[C@@H]1N(O[C@H](F)C(=O)O)C2=O`, the values for the MIC in the data set on Escherichia coli [1] and with Klebsiella pneumoniae [5] were below 0.06 µg/mL and 0.25 µg/mL (≈ 0.915 µM), respectively. Besides, the IC50 amounted to 2.3 nM in data set [2]; 370 nM in data set [3]; 70 nM in data set [4]; 140 nM in data set [6]; 3.2 nM in data set [7]; 450 nM in data set [8].

Regarding `CC1=C[C@@H]2CN(C(=O)N2O[C@@H](F)C(=O)O)[C@@H]1C(=O)NC1COC1`, the MIC in the data set with Escherichia coli [1] was above 32 µg/mL; in the data set on Escherichia coli [9] it was 16 µg/mL (≈ 48.6 µM); in the data set on Klebsiella pneumoniae [5] it was 4 µg/mL (≈ 12.1 µM); in the data set on Klebsiella pneumoniae [10] it was above 32 µg/mL. Besides, the IC50 in [2] was found to be 440 nM; in data set [3], 55 nM; in data set [4] it was 12 nM; in data set [6], 54 nM; in data set [7], 660 nM; in data set [8] it was 260 nM.

`CC1=C[C@@H]2CN(C(=O)N2OC(F)(F)C(=O)O)[C@@H]1C(N)=O`: the MIC entry with Escherichia coli [1], with Escherichia coli [9], in the data set with Klebsiella pneumoniae [5] and in the data set on Klebsiella pneumoniae [10] was “inactive” throughout. In addition, the IC50 was 1.2 nM in data set [2]; 75 nM in data set [3]; 14 nM in data set [4]; 12 nM in data set [6]; 1.5 nM in data set [7]; 50 nM in [8].

The term bioavailability denotes dose-corrected exposure relative to a reference, in per cent. The low end stands for poor availability, the high end for good availability. The compound `CC1=C[C@@H]2CN(C(=O)N2O[C@H](F)C(=O)OC(C)C)[C@@H]1C(N)=O` registered a bioavailability in data set [11] of 38%.

Turning to `NC(=O)[C@@H]1CC[C@@H]2CN1C(=O)N2OS(=O)(=O)O` [AVIBACTAM], the MIC in the data set with Escherichia coli [1] was 0.5 µg/mL (≈ 1.89 µM); in the data set on Escherichia coli [9], 32 µg/mL (≈ 121 µM); with Klebsiella pneumoniae [5] it was 1 µg/mL (≈ 3.77 µM); in the data set on Klebsiella pneumoniae [10] it was above 32 µg/mL.

On to `CC1=C[C@@H]2CN(C(=O)N2OC(C)(F)C(=O)O)[C@@H]1C(N)=O` (stereo not given in full), for which the MIC is 2 µg/mL (≈ 6.96 µM) in the data set with Escherichia coli [1], above 32 µg/mL with Escherichia coli [9], 2 µg/mL (≈ 6.96 µM) in the data set with Klebsiella pneumoniae [5] and above 32 µg/mL in the data set with Klebsiella pneumoniae [10]. Besides, the IC50 in [2] was 680 nM; in [3] it was 89000 nM; in data set [4] it was 22000 nM; in [6] it was 400 nM; in data set [7], 230 nM; in [8] it was 1400 nM.

As for `CC1=C[C@@H]2CN(C(=O)N2O[C@@H](F)C(=O)O)[C@@H]1C(=O)NOCC1CC1`, the MIC with Escherichia coli [1] is 16 µg/mL (≈ 46.6 µM); with Escherichia coli [9] it was above 32 µg/mL; with Klebsiella pneumoniae [5] it was 4 µg/mL (≈ 11.7 µM); in the data set with Klebsiella pneumoniae [10], above 32 µg/mL. The IC50 amounted to 18 nM in [2]; 400 nM in [3]; 87 nM in data set [4]; 130 nM in data set [6]; 26 nM in data set [7]; 700 nM in [8].

Take `CC1=C[C@@H](C(N)=O)N2C[C@@H]1N(OCC(=O)O)C2=O`: the MIC was below 0.06 µg/mL in the data set with Escherichia coli [1], 2 µg/mL (≈ 7.84 µM) with Escherichia coli [9], 0.125 µg/mL (≈ 0.49 µM) in the data set with Klebsiella pneumoniae [5] and 32 µg/mL (≈ 125 µM) in the data set with Klebsiella pneumoniae [10]. For the same compound, the IC50 in data set [2] worked out at 340 nM; in [3], 66 nM; in data set [4], 530 nM; in data set [6], 4600 nM; in [7], 150 nM; in [8] it was 14000 nM.

On to `CC1=C[C@@H]2CN(C(=O)N2O[C@@H](F)C(=O)O)[C@@H]1C(=O)NCCNS(N)(=O)=O`, for which the MIC in the data set on Escherichia coli [1] was below 0.06 µg/mL; in the data set with Escherichia coli [9], 2 µg/mL (≈ 5.06 µM); in the data set on Klebsiella pneumoniae [5], 0.125 µg/mL (≈ 0.316 µM); in the data set on Klebsiella pneumoniae [10], above 32 µg/mL. Also, the IC50 in [2] amounted to 55 nM; in data set [3], 2000 nM; in data set [4] it was 420 nM; in [6], 14 nM; in data set [7], 83 nM; in data set [8], 53 nM.

Regarding `CCOC(=O)[C@@H](F)ON1C(=O)N2C[C@H]1C(C)=C[C@H]2C(N)=O`, in data set [11], the bioavailability was 75%.

Regarding `CC1=C[C@@H](C(N)=O)N2C[C@@H]1N(O[C@@H](F)C(=O)OC(C)C)C2=O`, the bioavailability in data set [11] was found to be 84%.

In the case of `CC1=C[C@@H]2CN(C(=O)N2OCC(=O)O)[C@@H]1C(N)=O`, the MIC with Escherichia coli [1] is 4 µg/mL (≈ 15.7 µM); in the data set on Escherichia coli [9] it was 32 µg/mL (≈ 125 µM); with Klebsiella pneumoniae [5], 2 µg/mL (≈ 7.84 µM); with Klebsiella pneumoniae [10], above 32 µg/mL. The IC50 in data set [2] amounted to 1500 nM; in data set [3], 150 nM; in data set [4] it was 51 nM; in data set [6], 1200 nM; in [7], 430 nM; in data set [8] it was 4100 nM.

For `CC1=C[C@@H]2CN(C(=O)N2O[C@H](F)C(=O)O)[C@@H]1C(N)=O`, the MIC came to 0.06 µg/mL (≈ 0.22 µM) with Escherichia coli [1], 2 µg/mL (≈ 7.32 µM) in the data set on Escherichia coli [9], 0.25 µg/mL (≈ 0.915 µM) in the data set on Klebsiella pneumoniae [5] and 32 µg/mL (≈ 117 µM) in the data set with Klebsiella pneumoniae [10]. In addition, the half-maximal inhibitory concentration (IC50) came to 0.73 nM in data set [2]; 71 nM in data set [3]; 15 nM in [4]; 11 nM in data set [6]; 1.4 nM in data set [7]; 41 nM in [8].

Take `CC1=C[C@@H](C(N)=O)N2C[C@@H]1N(O[C@@H](F)C(=O)O)C2=O` (racemic): the MIC in the data set with Escherichia coli [1] was below 0.06 µg/mL; in the data set with Klebsiella pneumoniae [5], 0.06 µg/mL (≈ 0.22 µM); in the data set with Klebsiella pneumoniae [10], above 32 µg/mL. The IC50 in data set [2] was found to be 20 nM; in data set [3], 67 nM; in [4], 19 nM; in data set [6], 300 nM; in data set [7], 26 nM; in [8] it was 1300 nM.

For `CC1=C[C@@H]2CN(C(=O)N2O[C@@H](F)C(=O)O)[C@@H]1C(=O)NCCS(N)(=O)=O`, the MIC with Escherichia coli [1] is below 0.06 µg/mL; in the data set with Escherichia coli [9] it was 4 µg/mL (≈ 10.5 µM); with Klebsiella pneumoniae [5], 1 µg/mL (≈ 2.63 µM); with Klebsiella pneumoniae [10] it was above 32 µg/mL. The half-maximal inhibitory concentration (IC50) is 48 nM in data set [2]; 2200 nM in data set [3]; 410 nM in data set [4]; 4.1 nM in [6]; 57 nM in data set [7]; 22 nM in [8].

Take `CC1=C[C@@H]2CN(C(=O)N2OS(=O)(=O)O)[C@@H]1C(N)=O`: the MIC is below 0.06 µg/mL with Escherichia coli [1], 0.25 µg/mL (≈ 0.902 µM) in the data set with Escherichia coli [9], below 0.06 µg/mL with Klebsiella pneumoniae [5] and 8 µg/mL (≈ 28.9 µM) with Klebsiella pneumoniae [10]. Further, the IC50 in data set [3] was determined as 24 nM; in data set [4] it was 5 nM; in [6], 5.8 nM; in data set [8] it was 8 nM.

In the case of `CC1=C[C@@H]2CN(C(=O)N2O[C@H](F)C(=O)OC(C)OC(=O)OC(C)C)[C@@H]1C(N)=O` (stereo not given in full), the bioavailability in [11] was determined as 11%.

Compound `CCOC(=O)[C@@H](F)ON1C(=O)N2C[C@H]1C=C(C)[C@H]2C(N)=O` yielded a bioavailability in data set [11] of 45%.

Regarding `NC(=O)[C@@H]1C(C2CC2)=C[C@@H]2CN1C(=O)N2OC(F)C(=O)O` (single isomer, unassigned), the MIC in the data set on Escherichia coli [1] is 2 µg/mL (≈ 6.68 µM); in the data set with Escherichia coli [9], 32 µg/mL (≈ 107 µM); in the data set on Klebsiella pneumoniae [5], 2 µg/mL (≈ 6.68 µM); in the data set with Klebsiella pneumoniae [10], above 32 µg/mL. The IC50 in data set [2] is 18 nM; in [3], 17 nM; in [4], 5.2 nM; in data set [6] it was 95 nM; in data set [7], 24 nM; in [8], 290 nM.

As to `CC1=C[C@@H]2CN(C(=O)N2O[C@@H](F)C(=O)O)[C@@H]1c1nnc(C(N)=O)o1`, the MIC with Escherichia coli [1] is 2 µg/mL (≈ 5.86 µM); in the data set with Escherichia coli [9] it was 16 µg/mL (≈ 46.9 µM); in the data set with Klebsiella pneumoniae [5], 2 µg/mL (≈ 5.86 µM); with Klebsiella pneumoniae [10] it was above 32 µg/mL. The IC50 came out at 17 nM in [2]; 26 nM in [3]; 7.3 nM in data set [4]; 180 nM in data set [6]; 24 nM in data set [7]; 360 nM in data set [8].

In data set [11], `CCOC(=O)[C@H](F)ON1C(=O)N2C[C@H]1C(C)=C[C@H]2C(N)=O` (racemic) had a bioavailability of 71%.

On to `CC1=C[C@@H]2CN(C(=O)N2O[C@@H](F)C(=O)O)[C@@H]1C(N)=O`, for which the MIC in the data set with Escherichia coli [1] is 1 µg/mL (≈ 3.66 µM); with Escherichia coli [9], 8 µg/mL (≈ 29.3 µM); in the data set on Klebsiella pneumoniae [5], 2 µg/mL (≈ 7.32 µM); with Klebsiella pneumoniae [10], above 32 µg/mL. For the same compound, the IC50 in data set [2] was found to be 13 nM; in data set [3], 63 nM; in [4] it was 15 nM; in [6], 71 nM; in [7], 19 nM; in data set [8], 180 nM.
